Compound activity as filed in PubChem BioAssay.
Only some compounds are listed: those with a hit (about 1.6% of all), similar ones and a draw of the others.
Diaph inh CS: diaphorase inhibition or chemical oxidation counter-screen; diaphorase resazurin-to-resorufin fluorescence, NADH, 16 min; bacterial (C. kluyveri) enzyme, not human; inhibition, % at 20 µM; hit rate 0.69% among 190,000; AID 1217;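 active = primary screen inhibition at 20 µM above a set limit, cut at about 50% in these data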
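System: Bacterial diaphorase enzyme (C. kluyveri) | Incubation: 16-min room-temperature incubation before reading | Benchmarks: No-NADH positive control and DMSO neutral control | Measured by: Resorufin fluorescence 544/590 nm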
ABCG2 inh: inhibitors of human ABCG2 transporter, ABCB1 counter-screen; Q9UNQ0; inhibition, % at 6.6 µM; IgMXP3 cells, JC-1 efflux, flow cytometry; hit rate 0.1% among 190,000;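 active = inhibition above 80%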
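Test system: IgMXP3 (ABCG2) plus far-red-tagged CCRF-Adr (ABCB1) cells / Amount: 3 million cells/mL in well / Reagent: JC-1 transporter substrate / Timing: 10 min compound exposure, 25 °C / Signal: flow cytometry, 530 nm JC-1 signal / Read-out: percent efflux inhibition, scaled nicardipine 100% to DMSO 0% / Benchmarks: nicardipine as high control, DMSO as low control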
Efa HMGR inh: blocks class II HMG-CoA reductase of Enterococcus faecalis; hit rate 0.41% among 190,000; AID 1066; purified E. faecalis HMGR, NADPH absorbance 340 nm kinetic; inhibition, % at 10 µM;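 active = inhibition above a set limit, the median over all tested compounds plus 3 SD, cut at about 9.5% in these data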;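 also: enzyme runs in reverse so mevalonate oxidation gives rising NADPH absorbance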
ABCB1 block: inhibitors of human ABCB1 transporter, ABCG2 counter-screen; P08183; CCRF-Adr cells, JC-1 efflux, flow cytometry; inhibition, % at 6.6 µM; hit rate 0.067% among 190,000; AID 1326; in the data active = inhibition above about 40%;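 also: higher value means more JC-1 retained so stronger ABCB1 efflux block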
Target sequence (P08183 whole entry, looked up): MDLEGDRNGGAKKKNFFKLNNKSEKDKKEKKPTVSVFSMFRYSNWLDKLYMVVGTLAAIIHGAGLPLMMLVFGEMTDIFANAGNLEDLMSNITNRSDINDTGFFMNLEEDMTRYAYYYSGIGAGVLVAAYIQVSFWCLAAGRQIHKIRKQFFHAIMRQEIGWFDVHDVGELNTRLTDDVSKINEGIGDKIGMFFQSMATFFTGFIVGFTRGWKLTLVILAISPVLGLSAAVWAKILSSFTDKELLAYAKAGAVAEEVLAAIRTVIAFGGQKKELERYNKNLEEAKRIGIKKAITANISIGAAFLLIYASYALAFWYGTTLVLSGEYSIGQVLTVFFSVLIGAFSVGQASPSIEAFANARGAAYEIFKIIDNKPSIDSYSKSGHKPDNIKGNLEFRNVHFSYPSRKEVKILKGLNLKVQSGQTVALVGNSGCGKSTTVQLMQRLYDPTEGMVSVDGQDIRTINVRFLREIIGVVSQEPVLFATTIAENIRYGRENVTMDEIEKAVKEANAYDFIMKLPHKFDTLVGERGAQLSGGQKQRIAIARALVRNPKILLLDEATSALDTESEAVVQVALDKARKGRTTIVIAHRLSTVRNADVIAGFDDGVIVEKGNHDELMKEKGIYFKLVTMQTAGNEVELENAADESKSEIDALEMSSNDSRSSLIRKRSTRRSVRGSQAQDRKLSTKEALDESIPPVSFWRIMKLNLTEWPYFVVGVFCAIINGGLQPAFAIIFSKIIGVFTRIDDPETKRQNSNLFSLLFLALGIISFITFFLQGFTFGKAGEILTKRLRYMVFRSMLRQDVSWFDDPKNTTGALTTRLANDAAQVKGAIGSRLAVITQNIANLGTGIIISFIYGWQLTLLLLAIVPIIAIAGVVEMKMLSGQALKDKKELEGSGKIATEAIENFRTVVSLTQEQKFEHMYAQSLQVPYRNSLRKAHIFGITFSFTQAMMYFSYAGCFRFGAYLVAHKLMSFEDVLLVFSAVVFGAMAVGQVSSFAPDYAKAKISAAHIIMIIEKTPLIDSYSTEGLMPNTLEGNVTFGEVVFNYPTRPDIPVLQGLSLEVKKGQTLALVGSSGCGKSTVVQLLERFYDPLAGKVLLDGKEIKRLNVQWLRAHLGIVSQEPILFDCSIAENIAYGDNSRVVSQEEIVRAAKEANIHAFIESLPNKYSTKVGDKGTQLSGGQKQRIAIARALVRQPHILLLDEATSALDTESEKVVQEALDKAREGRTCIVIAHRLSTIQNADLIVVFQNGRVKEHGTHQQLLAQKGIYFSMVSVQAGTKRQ
p47phox inh: blocks human p47phox regulatory protein of NADPH oxidases; p47phox/p22phox peptide binding, fluorescence polarization, 2 h; P14598; hit rate 0.53% among 220,000; AID 1274; inhibition, % at 24.7 µM;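 active = inhibition above about 30%, limit read from the data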
Diaphorase act: activates diaphorase or chemically reduces, flagging diaphorase assay artifacts; Diaphorase/resazurin coupled assay, resorufin fluorescence, 16 min; active compounds read high; 1 = vehicle wells, 0 = NADH-free wells; activation factor at 20 µM; hit rate 0.005% among 190,000;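 active = diaphorase activity raised at least twofold by the compound at 20 µM; inactive = activation factor below 2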
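System – purified diaphorase enzyme from Clostridium kluyveri · Input – enzyme 0.07 U/mL final · Also added – final NADH 0.114 mM, resazurin 0.1 mM · Measured by – fluorescence of resorufin, 544 nm excitation, 590 nm emission · Timing – 16 min enzyme reaction, ambient temperature · Measure – resorufin increase flagging diaphorase activators or reducers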
Of the large screens only hits and unclear results are named; the others gave an inactive call.

COCc1cc(C)nc(N/N=C/c2ccc(-c3ccc(Cl)cc3[N+](=O)[O-])o2)c1C#N	p47phox inh 40
Cc1ccc2cc(C(c3nnnn3C(C)(C)C)N3CCCCCC3)c(=O)[nH]c2c1 (stereo unspecified)	Diaph inh CS 52
CC/C(=C(\c1ccc(O)cc1)c1ccc(OCCN(C)C)cc1)c1ccccc1	none (no result: ABCB1 block)
Cc1ccc(Cl)cc1NC(=O)c1ccc(NC(=O)CCC(=O)O)cc1	none
CC(C(=O)NCCN1CCOCC1)c1ccc([N+](=O)[O-])cc1 (stereo unspecified)	none
CN1c2cccc3cccc(c23)N(C)C1c1cccs1	none
CCN1C(=O)/C(=C/N2CCc3ccccc3C2)SC1=S	none (no result: Diaph inh CS, ABCG2 inh, Efa HMGR inh, ABCB1 block, Diaphorase act)
CCOc1ccc(NC(=S)Nc2cccc3cnccc23)cc1	Diaph inh CS 55
CCOc1cc(/C=N\NC(=O)OC(C)(C)C)ccc1OC(=O)c1ccco1	Efa HMGR inh 19.3
Cc1cc(C(F)(F)F)nn1Cc1n[nH]c(=S)n1-c1ccc(Cl)cc1	p47phox inh 31
CCOC(=O)c1c2ccc(OCC(=O)N/N=C/c3ccc(C)cc3)cc2n2ccccc12	Diaph inh CS 61
Cc1cc2cc(CCNC(=O)C(=O)c3c[nH]c4ccccc34)c(=O)[nH]c2cc1C	Diaph inh CS 70.0
Cc1cc(Cl)ccc1OCC(=O)N/N=C/c1ccc(OC2OC(CO)C(O)C(O)C2O)cc1 (stereo unspecified)	none (no result: Diaph inh CS, ABCG2 inh, Efa HMGR inh, ABCB1 block, Diaphorase act)
C=CCn1c(C(C)NC(=O)c2ccccc2)n[nH]c1=S (stereo unspecified)	none
CC(C)N(CC(=O)Nc1ccc(Cl)cc1C(F)(F)F)C(=O)CCl	none
CCNc1nc(OCCNC(C)=O)nc(N(C)C)n1	none
CCCc1ccc(OCC(=O)Nc2cc(S(=O)(=O)CC)ccc2O)cc1	Efa HMGR inh 10
O=S(=O)(NCc1ccccc1)c1ccc(Cl)c(S(=O)(=O)NCc2ccccc2)c1	none
CN(C1CCCCC1)S(=O)(=O)c1ccc2c(c1)c(=O)c(C(=O)NCCN1CCCC1)cn2C	p47phox inh 51
CS(=O)(=O)C1=NSC2=NC(=O)/C(=C\c3cccn3-c3ccc(Cl)cc3)C(=N)N21	Diaph inh CS 51.0
Cn1cc(Cl)c(C(=O)Nc2cnn(Cc3ccc(F)cc3)c2)n1	none
COc1ccc(CCC(=O)N(C)CC(=O)Nc2ccc(N3CCOCC3)cc2)cc1	Efa HMGR inh 9.7
COc1ccccc1C1Nc2cccc3cccc(c23)N1	Diaph inh CS 57
CCOC(=O)C1CCC(CNCc2ccccc2C)CC1 (stereo unspecified)	Efa HMGR inh 9.8
CCCC(=O)Nc1ccc(C(=O)NNC(=O)c2cccc([N+](=O)[O-])c2)cc1	none
CCCC(=O)NC(c1ccc(OC)c(OC)c1)c1cc(Cl)c2cccnc2c1O (stereo unspecified)	none
CN(C)CC(=O)c1ccc(-c2ccccc2)cc1	p47phox inh 44.0
CCS(=O)(=O)NCC(c1ccco1)N1CCN(c2ccccc2)CC1 (stereo unspecified)	none
CCOc1ccc(N2C(=O)Nc3ccccc3C2(O)C(=O)NCc2ccc3c(c2)OCO3)cc1 (stereo unspecified)	none
CCCOP(=O)(OCCC)c1nc(-c2ccccc2)oc1NCc1ccccc1	Efa HMGR inh 17
O=C(CSc1nnc(CNC(=O)c2c(F)cccc2Cl)o1)Nc1ccc2c(c1)OCO2	p47phox inh 31
CCOC(=O)c1c(C)[nH]c(C(=O)/C(C#N)=C/c2ccc(OC)c(OC)c2)c1C	none
CC1CCCCN1C(=O)C12CCC(C)(/C(=N/O)C1)C2(C)C (stereo unspecified)	p47phox inh 37
CSc1nc(-c2ccco2)nn1S(=O)(=O)c1ccccc1	none
CCOC(=O)c1c2ccc(OCC(=O)NN)cc2n2ccccc12	Diaph inh CS 64
CCOc1ncccc1C(=O)Nc1ccc(F)cc1	none
O=C(c1ccc(S(=O)(=O)c2ccccc2)cc1)N1CCc2ccccc2C1	Diaph inh CS 51.3
O=C(Nc1ccc2nc(-c3ccco3)c(-c3ccco3)nc2c1)NC1CC1	Diaph inh CS 80
N#Cc1c(-c2cccnc2)c2c([nH]c1=S)CCCC2	p47phox inh 33
C=CCn1cnc2c(nnn2-c2ccc(Cl)cc2)c1=O	Efa HMGR inh 16
COc1ccccc1NS(=O)(=O)c1cc(NC(=O)CCC(=O)c2cccs2)ccc1Cl	none
COc1ccccc1NC(=O)c1oc2ccc(C)cc2c1C	none
CCCCCc1ccc(OCCC[n+]2ccccc2)c(CCCCC)c1	none (no result: Diaph inh CS, ABCG2 inh, Efa HMGR inh, ABCB1 block, Diaphorase act)
O=S(=O)(c1ccccc1)c1nc(Nc2ccccc2N2CCOCC2)sc1Cl	none
CC(=O)N1CCc2cc(C(=O)CN3CCCCC3)ccc21	none
CCOC(=O)c1[nH]ncc1CN1CCC(Cc2ccccc2)(C(=O)OCC)CC1	none (no result: Diaph inh CS, ABCG2 inh, Efa HMGR inh, ABCB1 block, Diaphorase act)
O=C(/C=C/c1cccs1)N1CCOCC1	none
c1ccc(C2=Nn3c(nnc3-c3ccco3)SC2)cc1	Diaph inh CS 73.1
Cc1ccc(-n2c(CNc3ccc(F)cc3)nnc2SCC(=O)N2CCCC2)cc1	none
Cc1ccccc1NC(=O)Cn1c(CCC(=O)O)ccc1-c1cccs1	Efa HMGR inh 19
Cc1cccc(N2CCN(C(=S)Nc3ccc4nc(N5CCN(C)CC5)cc(C)c4c3)CC2)c1C	p47phox inh 44
O=S(=O)(c1ccccc1)c1cnc(-c2cccnc2)nc1-c1ccc(Cl)c(Cl)c1	none
O=C(CSc1nc(-c2ccccc2)nc2c1Cc1ccccc1O2)Nc1ccc(C(=O)O)cc1	Efa HMGR inh 15.5
Cc1cc(C(=O)N2CCN(C/C=C/c3ccccc3)CC2)cs1	p47phox inh 54
CC(=O)NC(c1ccco1)c1ccc2cccnc2c1O (stereo unspecified)	Diaph inh CS 53
COc1ccccc1N=Cc1c(C)[nH]n(-c2ccc(C)cc2C)c1=O	none
COc1cccc(N2C(=O)C3ON(c4ccccc4)C(c4cccs4)C3C2=O)c1 (stereo unspecified)	none
Fc1ccc(C2=Nn3c(nnc3-c3ccco3)SC2)cc1	none (no result: Diaph inh CS, ABCG2 inh, Efa HMGR inh, ABCB1 block, Diaphorase act)
COc1ccc(Sc2nc3ccccc3n3c(C(F)(F)F)nnc23)cc1	none
CNC(=S)NNC(=O)c1cccc(C(F)(F)F)c1	none
O=C(CNC(=O)c1ccc(S(=O)(=O)N2CCCC2)cc1)N/N=C/c1ccccc1	none
CCN(CC)CC(=O)c1c(N)n(Cc2ccccc2)c(=O)n(C)c1=O	none
Cc1ccc(-n2cnc3sc(C)c(C)c3c2=O)cc1	Efa HMGR inh 13.3
CCOC(=O)c1c(CSC(=N)N)n(-c2ccc(Br)cc2)c2cc(Br)c(OC(C)=O)cc12	p47phox inh 93
Cc1cccc(NCc2ccc(O)c3ncccc23)c1	Diaph inh CS 78
CCCC(NC(=O)CCl)c1ccccc1 (stereo unspecified)	none
Cc1ccccc1/C=C\c1nc2ccccc2c(=O)[nH]1	none
